{"data": "Measured values gathered from unrelated publications", "organism": "Staphylococcus aureus", "read-out": "microbial growth"}
{"SMILES": "O=C(Nc1ccc(OC(F)(F)F)cc1)c1sccc1NCc1ccnc2ccccc12", "system": "NCTC8325", "MIC": "> 30 µM"}
{"SMILES": "C[C@@H](O)[C@H]1C(=O)N2C(C(=O)O)=C(S[C@@H]3CN[C@H](C(=O)N(C)C)C3)[C@H](C)[C@H]12", "assay": "broth dilution", "setting": "24 h", "MIC": "0.0625 mg/L"}
{"SMILES": "Cc1cc(/C=C2\\Sc3ccccc3N2CCCN2CCC(C)CC2)c2ccccc2[n+]1C.[I-]", "assay": "broth dilution", "system": "ATCCBAA44", "MIC": "1 mg/L"}
{"SMILES": "CC(C)Oc1c(NC(=O)c2ccc(NC(=O)[C@H](CC(N)=O)NC(=O)c3ccc(NC(=O)c4ccc(C#N)s4)cc3)cc2)ccc(C(=O)Nc2ccc(C(=O)O)cc2)c1O", "system": "ATCC29213", "MIC": "0.25 mg/L"}
{"SMILES": "COc1c(C)c(OC(C)=O)c(C)c(O)c1C(=O)/C=C/c1ccccc1", "assay": "broth dilution", "system": "ATCC25923", "MIC": "2500 mg/L"}
{"SMILES": "O=C(O)CN1C(=O)/C(=C/c2c3ccccc3c(-c3ccc(N(c4ccccc4)c4ccccc4)cc3)c3ccccc23)SC1=S", "assay": "broth dilution", "system": "ATCC43300", "MIC": "> 1000 mg/L"}
{"SMILES": "C[n+]1c(/C=C/c2ccc(O)cc2)cc(/C=C2\\Sc3ccccc3N2CCCN2CCCC2)c2ccccc21.[I-]", "assay": "broth dilution", "system": "ATCCBAA44", "MIC": "32 mg/L"}
{"SMILES": "COc1cc(OC)c2cc(C(=O)NCc3ccc(Br)cc3)cc(O)c2c1", "assay": "broth dilution", "system": "ATCC29213 MSSA", "MIC": "32 mg/L"}
{"SMILES": "COc1cccc(-c2nc3ccc(C)cc3[nH]2)c1", "assay": "broth dilution", "system": "ATCC29213 MSSA", "MIC": "128 mg/L"}
{"SMILES": "CC(C)Oc1c(NC(=O)c2ccc(NC(=O)[C@H](CC(N)=O)NC(=O)c3ccc(NC(=O)c4ccc(N)cc4)cc3)cc2)ccc(C(=O)Nc2ccc(C(=O)O)cc2)c1O", "system": "ATCC29213", "MIC": "> 64 mg/L"}
{"SMILES": "Oc1ccccc1-c1nc2ccccc2[nH]1", "assay": "broth dilution", "system": "ATCC29213 MSSA", "MIC": "256 mg/L"}
{"SMILES": "COc1ccc(C(=O)O)cc1NC(=O)/C=C/c1ccc(-c2ccccc2C)cc1", "MIC": "64 mg/L"}
{"SMILES": "COc1ccc(-c2nc3ccccc3[nH]2)cc1O", "assay": "broth dilution", "system": "ATCC29213 MSSA", "MIC": "128 mg/L"}
{"SMILES": "Clc1cccc(NCc2ccc(Oc3ccccn3)cc2)c1", "MIC": "1.8 mg/L"}
{"SMILES": "COc1cccc(OC)c1C(=O)N[C@@H]1C(=O)N2[C@@H]1SC(C)(C)[C@@H]2C(=O)O", "system": "147", "setting": "clinical isolate", "MIC": "6.25 µM"}
{"SMILES": "C/N=C(/NC)c1ccc(NC(=O)/C=C/c2ccc(/C=C/C(=O)Nc3ccc(/C(=N\\C)NC)cc3)cc2)cc1", "MIC": "2 mg/L"}
{"SMILES": "CC1(C)S[C@@H]2[C@H](NC(=O)COc3ccccc3)C(=O)N2[C@H]1C(=O)O", "assay": "broth dilution", "system": "ATCC25923", "setting": "18 h", "MIC": "2 mg/L"}
{"SMILES": "O=C(Nc1ccc2c(c1)OC(F)(F)O2)c1ccc(Cl)c(C(F)(F)F)c1", "system": "NCTC8325", "MIC": "3 µM"}
{"SMILES": "Cc1ccc2nc(-c3ccc([N+](=O)[O-])cc3)[nH]c2c1", "assay": "broth dilution", "system": "ATCC29213 MSSA", "MIC": "128 mg/L"}
{"SMILES": "O=C(O)c1cn(C2CC2)c2cc(N3CCNCC3)c(F)cc2c1=O", "assay": "broth dilution", "system": "ATCC25923", "MIC": "0.49 mg/L"}
{"SMILES": "CNc1cccc2cc(C(=O)NCc3ccc(C(=O)O)cc3)c(=O)[nH]c12", "system": "ATCC29213", "MIC": "> 64 mg/L"}
{"SMILES": "c1cncc(-c2nc3ccccc3[nH]2)c1", "assay": "broth dilution", "system": "ATCC29213 MSSA", "MIC": "128 mg/L"}
{"SMILES": "C[C@@H](O)[C@H]1C(=O)N2C(C(=O)O)=C(S[C@@H]3CN[C@H](C(=O)N(C)C)C3)[C@H](C)[C@H]12", "assay": "broth dilution", "system": "ATCC29213", "MIC": "32 mg/L"}
{"SMILES": "Cc1cc(Nc2ncnc3ccc(NC4=NC(C)(C)CO4)cc23)ccc1Oc1ccn2ncnc2c1", "system": "NCTC8325", "MIC": "> 30 µM"}
{"SMILES": "C[C@@H]1[C@H](O)[C@@H](C)/C=C/C=C/C=C/C=C/C=C/C=C/C=C/[C@H](O[C@@H]2O[C@H](C)[C@@H](O)[C@H](N)[C@@H]2O)C[C@@H]2O[C@](O)(C[C@@H](O)C[C@@H](O)[C@H](O)CC[C@@H](O)C[C@@H](O)CC(=O)O[C@H]1C)C[C@H](O)[C@H]2C(=O)O", "assay": "broth dilution", "system": "MB2865", "MIC": "> 128 mg/L"}
{"SMILES": "COc1c(C)c(OS(=O)(=O)c2ccc3ccccc3c2)c(C)c(O)c1C(=O)/C=C/c1ccccc1", "assay": "broth dilution", "system": "ATCC25923", "MIC": "2500 mg/L"}
{"SMILES": "CN(C)[C@@H]1C(O)=C(C(N)=O)C(=O)[C@@]2(O)C(O)=C3C(=O)c4c(O)cccc4[C@@](C)(O)[C@H]3C[C@@H]12", "system": "147", "setting": "clinical isolate", "MIC": "≤ 0.1 µM"}
{"SMILES": "COc1ccc(-c2nc3ccccc3[nH]2)cc1OC", "assay": "broth dilution", "system": "ATCC29213 MSSA", "MIC": "128 mg/L"}
{"SMILES": "FC(F)c1nc2ccccc2n1-c1nc(N2CCOCC2)nc(N2CCOCC2)n1", "system": "NCTC8325", "MIC": "> 30 µM"}
{"SMILES": "CCCCCCC#Cc1cncc(-c2nnc(SCc3ccc(Cl)c(F)c3)n2C)c1", "system": "MRSA", "setting": "drug-resistant strain", "MIC": "≥ 20 mg/L"}
{"SMILES": "O=[N+]([O-])c1cnc2ccc(F)cc2c1O", "MIC": "> 128 mg/L"}
{"SMILES": "O=C(O)CN1C(=O)/C(=C/c2ccc(-c3ccc(N(c4ccccc4)c4ccccc4)cc3)cc2)NC1=S", "assay": "broth dilution", "system": "ATCC25923", "MIC": "3.9 mg/L"}
{"SMILES": "C/C=C(\\C)c1cc(OC(=O)c2c(O)c(C)c(O)c(Cl)c2/C(C)=C/C)c(C)c(O)c1C(=O)O", "assay": "broth dilution", "system": "16339", "MIC": "64 mg/L"}
{"SMILES": "Clc1ccc(C2(c3ccc(-c4cn[nH]c4)cc3)CCNCC2)cc1", "system": "NCTC8325", "MIC": "> 30 µM"}
{"SMILES": "C/C=C(\\C)c1cc(O)c(C)c(OC(=O)c2c(C)cc(O)c(Cl)c2O)c1", "assay": "broth dilution", "system": "CCARM3090", "MIC": "8 mg/L"}
{"SMILES": "NC[C@@H]1O[C@H](O[C@H]2[C@@H](O)[C@H](O[C@@H]3[C@@H](O)[C@H](N)C[C@H](N)[C@H]3O[C@H]3O[C@H](CN)[C@@H](O)[C@H](O)[C@H]3N)O[C@@H]2CO)[C@H](N)[C@@H](O)[C@@H]1O", "system": "NEWMAN", "MIC": "5 to 10 mg/L"}
{"SMILES": "CC(C)Oc1c(NC(=O)c2ccc(NC(=O)[C@H](CC(N)=O)NC(=O)c3cccc(NC(=O)c4ccc(C#N)cc4)c3)cc2)ccc(C(=O)Nc2ccc(C(=O)O)cc2)c1O", "system": "ATCC29213", "MIC": "> 64 mg/L"}
{"SMILES": "CC1=NN(CNC(=O)c2ccccc2)C(=O)C1=NNn1c(-c2ccccc2)nc2ccccc2c1=O", "assay": "broth dilution", "setting": "24 h", "MIC": "51.9 µM"}
{"SMILES": "CCn1cc(C(=O)O)c(=O)c2cc(F)c(N3CCNCC3)cc21", "assay": "broth dilution", "system": "ATCC11632", "setting": "18 h", "MIC": "< 5 mg/L"}
{"SMILES": "C/C=C(\\C)c1cc(O)c(C)c(OC(=O)c2c(C)c(Cl)c(O)c(Cl)c2O)c1", "assay": "broth dilution", "system": "ATCC29213", "MIC": "4 mg/L"}
{"SMILES": "O=C(Nc1ccc2c(c1)OC(F)(F)O2)NC12CC3CC(CC(C3)C1)C2", "system": "NCTC8325", "MIC": "> 100 µM"}
{"SMILES": "COc1ccc(-c2nc3ccc(C)cc3[nH]2)cc1OC", "assay": "broth dilution", "system": "ATCC29213 MSSA", "MIC": "128 mg/L"}
{"SMILES": "CC1(C)S[C@@H]2[C@H](NC(=O)[C@H](N)c3ccccc3)C(=O)N2[C@H]1C(=O)O", "assay": "broth dilution", "system": "6917", "MIC": "64 mg/L"}
{"SMILES": "O=C1NC(=S)S/C1=C\\c1ccc(-c2ccc(N(c3ccccc3)c3ccccc3)cc2)c2ccccc12", "assay": "broth dilution", "system": "ATCC43300", "MIC": "1000 mg/L"}
{"SMILES": "O=S(=O)(NCCNC/C=C/c1ccc(Br)cc1)c1cccc2cnccc12", "system": "NCTC8325", "MIC": "> 30 µM"}
{"SMILES": "CC(C)Oc1c(NC(=O)c2ccc(NC(=O)[C@H](CC(N)=O)NC(=O)c3ccc(NC(=O)c4ccc(C#N)cn4)cc3)cc2)ccc(C(=O)Nc2ccc(C(=O)O)cc2)c1O", "system": "ATCC29213", "MIC": "≤ 0.03 mg/L"}
{"SMILES": "C/C=C(\\C)c1cc(OC(=O)c2c(C)c(Cl)c(O)c(Cl)c2O)c(C)c(O)c1C(=O)O", "assay": "broth dilution", "system": "ATCC29213", "MIC": "64 mg/L"}
{"SMILES": "CC(=O)NC[C@H]1CN(c2ccc(N3CCOCC3)c(F)c2)C(=O)O1", "setting": "clinical isolate", "MIC": "1.56 mg/L"}
{"SMILES": "COc1cccc(-c2nc3ccccc3n2Cc2ccccc2)c1", "assay": "broth dilution", "system": "ATCC29213 MSSA", "MIC": "256 mg/L"}
{"SMILES": "CC(C)Oc1c(NC(=O)c2ccc(NC(=O)[C@H](CC(N)=O)NC(=O)c3ccc(NC(=O)c4ccccc4)cc3)cc2)ccc(C(=O)Nc2ccc(C(=O)O)cc2)c1O", "system": "ATCC29213", "MIC": "> 64 mg/L"}
{"SMILES": "O=C(CCc1cc(O)c(O)c(O)c1)NCCCCCCCC[P+](c1ccccc1)(c1ccccc1)c1ccccc1.[Br-]", "assay": "broth dilution", "system": "ATCC43300 MRSA", "setting": "18 h", "MIC": "8 mg/L"}
{"SMILES": "O=C(O)CN1C(=O)/C(=C/c2ccc(-c3ccc(N(c4ccccc4)c4ccccc4)cc3)c3ccccc23)SC1=S", "assay": "broth dilution", "system": "ATCC43300", "MIC": "1000 mg/L"}
{"SMILES": "O=C1NC(=O)C(Cc2ccc(O)cc2)S1 (stereo not shown)", "MIC": "> 128 mg/L"}
{"SMILES": "CC(C)Oc1c(NC(=O)c2ccc(NC(=O)[C@H](CC(N)=O)NC(=O)c3ccc(NC(=O)C(C)Oc4ccc(C#N)cc4)cc3)cc2)ccc(C(=O)Nc2ccc(C(=O)O)cc2)c1O (stereo partly shown)", "system": "ATCC29213", "MIC": "> 64 mg/L"}
{"SMILES": "Cc1ccc(C)n1-c1ccc(-c2nnc(-c3c(Cl)cccc3Cl)[nH]2)cc1", "assay": "broth dilution", "system": "ATCC11632", "setting": "18 h", "MIC": "1 mg/L"}
{"SMILES": "Cc1[nH]c(/C=C2\\C(=O)Nc3ccccc32)c(C)c1CCC(=O)O", "system": "NCTC8325", "MIC": "> 30 µM"}
{"SMILES": "NCCCC[C@H](N)C(=O)Nc1ccc(-n2nc(C(F)(F)F)cc2-c2ccc3c(ccc4ccccc43)c2)cc1", "assay": "broth dilution", "system": "ATCC29213", "setting": "24 h", "MIC": "4 mg/L"}
{"SMILES": "CC1=NN(CNc2ccc(C(=O)O)cc2)C(=O)C1=NNn1c(-c2ccccc2)nc2ccccc2c1=O", "assay": "broth dilution", "setting": "24 h", "MIC": "50.5 µM"}
